In the library only some 4.9% were active in any assay of this set; here they are far more common.
STAT1 activator: activators of IFN-gamma induced STAT1 signaling | NIH 3T3 STAT1-luciferase reporter, luminescence; 100% = IFN-gamma alone, no compound | activation (% of control), % at 5.5 µM | 200,000 tested, 2.6% active;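 active means activation above the screen-wide mean activation plus 3 SD, cut at about 130% in these data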;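 further: raw ratio to IFN-gamma control signal so 100% means no change and 0% no light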
STAT3 inh-1: STAT3 signaling inhibition; inhibition, % at 5.5 µM; U3A cells, IL-6 STAT3-luciferase reporter, luminescence; host cell line lacks STAT1; 190,000 tested, 0.89% active;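 active means inhibition above the mean inhibition across all screened compounds plus 3 SD, cut at about 44% in these data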;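 further: 0% = DMSO only wells and 100% = 100 µM nifuroxazide control wells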
NF-kB expr up: compounds increasing NF-kB expression in human neuronal cells; 190,000 tested, 1.6% active; fold change at 12.5 µM; NF-kB reporter expression; stronger effect = higher value; in the data active means fold change above about 3.3
STAT3 activator: STAT3 signaling activation. U3A cells, IL-6 STAT3-luciferase reporter, luminescence; 100% = signal with IL-6 EC80 alone. 190,000 tested, 0.91% active. activation (% of control), % at 5.6 µM;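 active means activation above the screen-wide mean of compound activation plus 3 SD, cut at about 130% in these data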;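 further: 0% = background luminescence of wells with medium and substrate only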
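System – human U3A cells carrying STAT3-luciferase construct · Probe or stimulus – Interleukin-6, 33 ng/mL · Schedule – compound 1 h, then IL-6 6 h at 37 °C · Signal – luminescence from STAT3-driven luciferase reporter · Evaluation – percent of IL-6-only median luminescence · Benchmarks – IL-6-only high control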
STAT1 blocker: reduces IFN-gamma driven STAT1 reporter signal | NIH 3T3 STAT1-luciferase reporter, luminescence | inhibition, % at 5.5 µM | 200,000 tested, 0.35% active;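 active means inhibition above a set limit, the mean inhibition across all tested compounds plus 3 SD, cut at about 34% in these data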;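 further: 0% = IFN-gamma with DMSO and 100% = IFN-gamma with 300 µM nifuroxazide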
APP 5'UTR act: activates APP 5'UTR luciferase reporter; SH-SY5Y APP 5'UTR luciferase reporter, luminescence; zero percent = DMSO vehicle wells; 190,000 tested, 1% active; activation, % at 2 µM;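 active means activation above a set limit, based on mean plus 3 SD of controls, cut at about 140% in these data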
STAT3 inh-2: STAT3 inhibition, confirmation assay; U3A cells, IL-6 STAT3 luciferase reporter, luminescence; cell line lacks STAT1; AID 1265; 1,200 tested, 45% active; inhibition, % at 5.7 µM; shares compounds with STAT3 inh-1;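 active means inhibition above the hit cutoff computed for the primary STAT3 screen, cut at about 44% in these data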;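 further: 0% = IL-6 plus DMSO and 100% = IL-6 plus nifuroxazide control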
NFkB inh 2: NF-kappaB inhibition in STAT3 inhibitor counter-screen. shares compounds with STAT3 inh-1. inhibition, % at 5.7 µM. 1,200 tested, 36% active. HEK293T NF-kB luciferase reporter, TNF-alpha induced;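 active means inhibition above the mean of solvent-only control wells plus 3 SD, cutoff set per campaign, cut at about 13% in these data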;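 further: 0% = TNF-alpha with DMSO and 100% = TNF-alpha with MG high control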
STAT1 inh 2: STAT1 inhibition in STAT3 inhibitor counter-screen; shares compounds with STAT3 inh-1; NIH 3T3 STAT1-luciferase reporter, IFN-gamma induced, luminescence; inhibition, % at 5.7 µM; 1,200 tested, 27% active; AID 1317;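 active means inhibition above the mean plus 3 SD of solvent-only control wells, limit set per screening run, cut at about 16% in these data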;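 further: 0% = DMSO with IFN-gamma and 100% = nifuroxazide control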
Numbers without * were called inactive; nt = no result shown.

SMILES	STAT1 activator	STAT3 inh-1	NF-kB expr up	STAT3 activator	STAT1 blocker	APP 5'UTR act	STAT3 inh-2	NFkB inh 2	STAT1 inh 2
CCOc1ccc(C(=O)Nc2ccccc2-c2ccccc2)cc1Cl	101.3	26.0	1.18	83.2	-1.4	0.0	nt	nt	nt
C=C(C)COc1ccc2c(CC)cc(=O)oc2c1C	108.6	5.7	1.4	95.1	-9.7	27.0	nt	nt	nt
CCOc1ccc(C(=O)Nc2ccc(NC(=S)NC(=O)CC)cc2)cc1Cl	96.0	3.3	1.34	93.1	4.4	6.3	nt	nt	nt
O=C(CSc1ccccn1)Nc1nc2ccccc2s1	112.2	9.6	1.93	91.5	-13.7	0.6	nt	nt	nt
CN(c1ccc(C(=O)Nc2ccc(S(=O)(=O)N3CCCC3)cc2)cc1)S(C)(=O)=O	100.9	58.0*	0.91	54.2	-3.0	-2.8	43.3	6.0	-0.6
Cc1cc(C)n(-c2ccc(C(=O)Nc3cccc(S(=O)(=O)N4CCCC4)c3)cc2)n1	77.9	44.4*	0.74	66.2	23.4	-0.9	39.5	4.5	8.9
O=C(NCCOc1ccccc1)c1ccc2c(c1)OCO2	82.8	76.3*	1.4	39.3	19.4	120.3	39.1	26.1*	-20.5
COC(=O)c1ccc(-c2nc3cc(N)ccc3o2)cc1	105.9	59.2*	2.33	51.7	2.9	-30.7	31.4	1.0	-48.0
Cc1cccc(-n2ccnc2SCC(=O)N2CCCc3ccccc32)c1C	91.4	12.9	0.88	91.2	9.5	17.2	nt	nt	nt
O=C(CSc1nn(-c2ccc(Cl)cc2)c(=S)s1)NCC1CCCO1 (stereo not drawn)	102.2	3.6	0.92	102.8	-3.8	-1.4	nt	nt	nt
CC(C)Oc1ccc(C(=O)Nc2ccc(N(C)C)cc2)cc1	108.8	53.7*	2.53	61.0	-9.7	48.9	35.3	-9.4	-36.3
Cc1sc2ncnc(NCC(C)(C)N3CCOCC3)c2c1C	79.5	47.2*	0.71	61.2	24.3	-8.8	56.0*	15.5*	18.5*
Cc1ccc(CNS(=O)(=O)c2ccc3c(c2)CCN3C(=O)CCCC(=O)O)cc1	105.8	0.8	1.07	110.3	-7.3	10.4	nt	nt	nt
CCCCCCCn1c2c(c(=N)c3c1CCC3)CCCC2	76.2	80.6*	1.53	33.6	24.3	-22.0	88.1*	36.7*	28.3*
COC(=O)c1cc(OC)c(OC)cc1NC(=S)N1CCN(c2ccccn2)CC1	103.3	7.5	0.99	99.5	-5.7	-14.3	nt	nt	nt
O=C(Nc1cccc(NC(=O)c2cccnc2)c1)c1cccnc1	94.4	13.8	0.45	91.1	6.1	-12.9	nt	nt	nt
CCCNc1nc(N)nc(-c2cc(Cl)ccc2OC)n1	96.8	-8.1	0.82	107.0	3.5	-5.8	nt	nt	nt
CCOC(=O)N1CCN(C(=O)C2CCCN(Cc3nc(-c4ccc(Cl)cc4)oc3C)C2)CC1 (stereo not drawn)	89.8	74.4*	0.64	42.6	11.3	-6.6	60.1*	22.7*	-15.5
COCCN1C(=O)c2ccccc2C(C(=O)NCCCN2CCCC2)C1c1c[nH]c2ccccc12 (stereo not drawn)	94.8	8.5	0.97	96.5	3.9	9.3	nt	nt	nt
CC(C)Cn1c(N)c(C(=O)COC(=O)c2cnc(Cl)c(Cl)c2)c(=O)n(C)c1=O	81.1	4.8	0.96	100.0	20.0	7.0	nt	nt	nt
CC(C)c1ccc(/C=C/C(=O)O)cc1	nt	nt	nt	nt	nt	0.5	nt	nt	nt
CCOC(=O)C1(CC2CC2)CCN(Cc2ccc3cccc(F)c3n2)CC1	91.4	-23.2	1.1	121.8	7.5	9.3	nt	nt	nt
O=C(Cn1cnc2ccccc2c1=O)NCCC(=O)Nc1ccc2c(c1)OCO2	103.3	-3.1	1.1	105.5	-4.8	6.2	nt	nt	nt
CCCCCCn1ccc(=N)cc1	81.3	70.1*	0.7	45.2	21.0	-1.8	56.0*	17.6*	15.7
NNC(=O)c1cc(Cl)ccc1Cl	100.8	-3.5	1.17	100.8	1.5	-18.7	nt	nt	nt
SMILES	STAT1 activator	STAT3 inh-1	NF-kB expr up	STAT3 activator	STAT1 blocker	APP 5'UTR act	STAT3 inh-2	NFkB inh 2	STAT1 inh 2
Cc1nc(CSc2ccc(Cl)cc2)cc(NCc2ccccc2)n1	98.0	3.7	1.19	102.9	2.1	3.6	nt	nt	nt
Cc1ccc(-n2cc(C(=O)c3ccccc3O)cn2)cc1	89.3	79.1*	3.12	37.8	12.0	100.1	34.2	37.3*	-96.7
Oc1c(C=Nc2ccccc2)sc2ccccc12	117.5	65.9*	4.59*	47.7	-20.2	77.0	-16.2	-28.8	-21.3
O=C(Nc1ccccc1C(=O)N1CCOCC1)c1noc2c1CCCC2	101.6	-9.5	1.03	110.6	-4.3	-21.5	nt	nt	nt
CS(=O)(=O)N1CCc2cc(-c3csc(NC(=O)Cc4ccccc4)n3)ccc21	88.6	53.2*	0.47	58.2	8.4	13.8	46.4*	6.1	6.9
CN1/C(=C\C=O)C(C)(C)c2ccccc21	86.7	7.0	0.97	98.0	14.1	-10.1	nt	nt	nt
Cc1cc(C(=O)Nc2nc3c(s2)CCCC3)cs1	136.0*	52.0*	6.38*	60.1	-36.6	119.2	21.0	-41.0	-137.1
Cc1ccc2c(c1)N1C(=O)c3ccccc3C1C1=C(CC(C)(C)CC1=O)N2 (stereo not drawn)	95.0	6.2	1.12	97.2	5.4	5.6	nt	nt	nt
C=CCNC(=S)NNC(=O)c1ccc(=O)n(Cc2ccc(Cl)cc2Cl)c1	93.5	7.7	0.97	93.7	7.0	3.5	nt	nt	nt
O=C(Nc1nc(-c2ccc(Cl)cc2Cl)cs1)C1CCCO1 (stereo not drawn)	102.4	4.7	1.36	94.3	-2.6	-0.6	nt	nt	nt
COC(=O)c1ccc(NC(=O)c2ccc(N(C)S(C)(=O)=O)cc2)cc1	100.0	52.0*	1.22	59.1	0.0	-28.4	39.1	1.6	-7.9
O=C(Nc1nc2c(s1)CCCC2)c1cccs1	146.1*	58.2*	5.68*	51.6	-49.7	198.5*	14.5	-22.6	-124.5
COc1ccc(CNC(=O)COC(=O)CC2CCCC2)cc1	89.9	8.1	0.98	96.2	11.4	0.8	nt	nt	nt
O=C(Nc1nc2ccccc2[nH]1)c1ccc([N+](=O)[O-])cc1	115.5	55.3*	3.01	55.8	-19.3	190.4*	16.1	-19.4	-91.6
CC1CCCCN1C(=O)COC(=O)/C=C/c1ccc2ccccc2n1 (stereo not drawn)	103.7	-6.6	1.74	107.6	-5.7	13.7	nt	nt	nt
COc1ccc(NS(=O)(=O)c2ccc(NC(=O)c3ccc(N(C)S(C)(=O)=O)cc3)cc2)c(OC)c1	85.6	73.1*	1	38.4	16.2	1.6	84.4*	26.0*	23.5*
